Results: ChEMBL document CHEMBL1149168, “Discovery and evaluation of potent P1 aryl heterocycle-based thrombin inhibitors” (J Med Chem, 2004)

Columns and labels:
[1] = Ability to double the activated partial thromboplastin time (2x APTT) in human plasma; type: functional
Prothrombin = Prothrombin (Homo sapiens, UniProt P00734); assay: Inhibitory potency against human thrombin
[2] = Maximum plasma concentration of compound in dog following p.o. administration of 0.9 mg/kg; type: ADME, organism-based, Canis lupus familiaris; design: dose 0.9 mg/kg, route oral; conditions: po
Method in brief: (§1)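 Male beagle dogs (10–12 kg), fasted overnight, were given the inhibitor orally at the stated mg/kg as a solution or suspension in 0.5% methocel. Plasma was stored at –20 °C until HPLC analysis.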

[3] = Half-life of compound in dog following p.o. administration of 0.9 mg/kg; type: ADME, organism-based, Canis lupus familiaris; design: dose 0.9 mg/kg, route oral; conditions: in vivo, po; method in brief: as §1
[4] = Half-life of compound in dog following p.o. administration of 0.5 mg/kg; type: ADME, organism-based, Canis lupus familiaris; design: dose 0.5 mg/kg, route oral; conditions: in vivo, po; method in brief: as §1
[5] = Maximum plasma concentration of compound in dog following p.o. administration of 0.5 mg/kg; type: ADME, organism-based, Canis lupus familiaris; design: dose 0.5 mg/kg, route oral; conditions: po; method in brief: as §1
Coagulation factor X = Coagulation factor X (Homo sapiens, UniProt P00742); assay: Inhibitory potency of compound against human Coagulation factor Xa
Sequence of Coagulation factor X (P00742 41-179 limits assumed): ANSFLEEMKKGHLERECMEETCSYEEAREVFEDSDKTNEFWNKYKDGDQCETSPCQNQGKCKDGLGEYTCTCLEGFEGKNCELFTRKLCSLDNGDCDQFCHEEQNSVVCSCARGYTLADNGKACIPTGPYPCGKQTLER
Sequence of Coagulation factor X (P00742 235-488 limits assumed): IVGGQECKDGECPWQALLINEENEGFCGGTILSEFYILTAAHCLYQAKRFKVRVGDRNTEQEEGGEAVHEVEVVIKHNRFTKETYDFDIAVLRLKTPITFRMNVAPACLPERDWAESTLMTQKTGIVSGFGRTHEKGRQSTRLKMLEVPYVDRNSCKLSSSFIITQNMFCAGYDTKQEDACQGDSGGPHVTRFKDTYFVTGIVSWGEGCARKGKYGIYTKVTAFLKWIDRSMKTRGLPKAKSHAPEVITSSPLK

[6] = Half-life of compound in dog following p.o. administration of 1 mg/kg; type: ADME, organism-based, Canis lupus familiaris; design: dose 1 mg/kg, route oral; conditions: in vivo, po; method in brief: as §1
[7] = Maximum plasma concentration of compound in dog following p.o. administration of 1 mg/kg; type: ADME, organism-based, Canis lupus familiaris; design: dose 1 mg/kg, route oral; conditions: po; method in brief: as §1
[8] = Oral bioavailability of compound in rhesus macaques; type: ADME, organism-based, Macaca mulatta; conditions: rhesus monkey, in vivo
[9] = Oral bioavailability of compound in rat; type: ADME, organism-based; conditions: in vivo
[10] = Oral bioavailability in dog; type: ADME, organism-based, Canis lupus familiaris; conditions: in vivo
[11] = Half-life of compound in dog following p.o. administration of 0.95 mg/kg; type: ADME, organism-based, Canis lupus familiaris; design: dose 0.95 mg/kg, route oral; conditions: in vivo, po; method in brief: as §1
[12] = Maximum plasma concentration of compound in dog following p.o. administration of 0.95 mg/kg; type: ADME, organism-based, Canis lupus familiaris; design: dose 0.95 mg/kg, route oral; conditions: po; method in brief: as §1
[13] = Half life of compound in dog following oral administration; type: ADME, organism-based, Canis lupus familiaris; conditions: in vivo; method in brief: as §1
Canis familiaris = species on record: Canis familiaris; assay: Half life of compound in dog was determined; type: ADME, organism-based, Canis lupus familiaris; conditions: in vivo

Row | Ki (Prothrombin) | SMILES | 2x APTT [1] | also measured
1 | 1.4 nM | Cc1ccc(NS(=O)(=O)Cc2ccccc2)c(=O)n1CC(=O)NCc1ccccc1-n1cnnn1 | 0.37 µM | –
2 | 0.096 nM | O=C(Cn1c(Cl)cnc(NCC(F)(F)c2ccccn2)c1=O)NCc1ccccc1-n1cnnn1 | 0.22 µM | –
3 | 16 nM | O=C(Cn1ccnc(NCC(F)(F)c2ccccn2)c1=O)NCc1ccccc1-n1cncn1 | 2.06 µM | –
4 | 0.33 nM | N[C@H](Cc1ccccc1)C(=O)N1CCC[C@H]1CC(=O)NCc1cc(Cl)ccc1-n1cnnn1 | 0.23 µM | –
5 | 0.05 nM | O=C(Cn1c(Cl)cnc(NCC(F)(F)c2cccc[n+]2[O-])c1=O)NCc1ccccc1-n1cnnn1 | 0.2 µM | –
6 | 0.45 nM | O=C(Cn1c(Cl)cnc(NCC(F)(F)c2ccccn2)c1=O)NCc1ccccc1-n1cncn1 | 0.23 µM | half-life [4]: 3.5 h; Cmax [5]: 1130 nM
7 | 1.1 nM | O=C(Cn1ccnc(NCC(F)(F)c2cccc[n+]2[O-])c1=O)NCc1ccccc1-n1cnnn1 | 0.42 µM | Ki (Coagulation factor X): 370 nM
8 | 0.21 nM | O=C(Cn1c(Cl)cnc(NCC(F)(F)c2cccc[n+]2[O-])c1=O)NCc1ccccc1-n1cncn1 | 0.29 µM | half-life [6]: 1.4 h; Cmax [7]: 860 nM
9 | – | Cc1nc(N)ccc1CNC(=O)Cn1c(C)cnc(NCCc2ccccc2)c1=O [L-375378] | – | bioavailability [8]: 60%; bioavailability [9]: 42%; bioavailability [10]: 91%
10 | 0.033 nM | O=C(Cn1ccnc(NCC(F)(F)c2ccccn2)c1=O)NCc1cc(Cl)ccc1-n1cnnn1 | 0.2 µM | half-life [11]: 2 h; Cmax [12]: 1310 nM; Ki (Coagulation factor X): 10 nM
11 | 2.7 nM | O=C(Cn1ccnc(NCC(F)(F)c2ccccn2)c1=O)NCc1ccccc1-n1cnnn1 | 0.52 µM | –
12 | 3 nM | N[C@@H](C(=O)N1CCC[C@H]1C(=O)NCc1cc(Cl)ccc1Cl)C(c1ccccc1)c1ccccc1 | – | half-life [13]: 1.67 h; bioavailability [10]: 45%
13 | 940 nM | O=C(Cn1c(Cl)cnc(NCC(F)(F)c2ccccn2)c1=O)NCc1ccccc1-c1nnn[nH]1 | – | –
14 | – | O=C(Cn1c(Cl)cnc(NCC(F)(F)c2cccc[n+]2[O-])c1=O)NCc1cc(Cl)ccc1-n1cnnn1 | 0.13 µM | –
15 | 0.085 nM | O=C(Cn1ccnc(NCC(F)(F)c2cccc[n+]2[O-])c1=O)NCc1cc(Cl)ccc1-n1cncn1 | 0.26 µM | –
16 | 4.2 nM | O=C(Cn1c(Cl)cnc(NCC(F)(F)c2ccccn2)c1=O)NCc1ccccc1-c1c[nH]cn1 | 1.83 µM | –
17 | 2 nM | N[C@H](Cc1ccccn1)C(=O)N1CCC[C@H]1CC(=O)NCc1ccccc1-n1cncn1 | 0.39 µM | –
18 | – | O=C(Cn1c(Cl)cnc(NCC(F)(F)c2ccccn2)c1=O)NCc1ncccc1F [DPOC-4088] | – | T1/2 (Canis familiaris): 4.5 h
19 | 7.2 nM | O=C(Cn1ccnc(NCC(F)(F)c2cccc[n+]2[O-])c1=O)NCc1ccccc1-n1cncn1 | 0.98 µM | –
20 | 7.3 nM | Cc1ccc(NS(=O)(=O)Cc2ccccc2)c(=O)n1CC(=O)NCc1ccccc1-n1cncn1 | 1.06 µM | –
21 | 0.44 nM | O=C(Cn1c(Cl)cnc(NCC(F)(F)c2ccccn2)c1=O)NCc1cccc(Cl)c1 | 0.79 µM | –
22 | 12 nM | O=C(Cn1c(Cl)cnc(NCC(F)(F)c2ccccn2)c1=O)NCc1ccccc1 | 2.68 µM | –
23 | 0.013 nM | O=C(Cn1ccnc(NCC(F)(F)c2cccc[n+]2[O-])c1=O)NCc1cc(Cl)ccc1-n1cnnn1 | 0.12 µM | Ki (Coagulation factor X): 5 nM

Row | SMILES | Ki (Prothrombin) | 2x APTT [1] | also measured
24 | Cn1nnnc1-c1ccccc1CNC(=O)Cn1c(Cl)cnc(NCC(F)(F)c2ccccn2)c1=O | 1.2 nM | 0.34 µM | –
25 | N[C@H](Cc1ccccc1)C(=O)N1CCC[C@H]1CC(=O)NCc1ccccc1-n1cncn1 | 1.06 nM | – | –
26 | N[C@H](Cc1ccccn1)C(=O)N1CCC[C@H]1CC(=O)NCc1cc(Cl)ccc1-n1cnnn1 | 0.4 nM | 0.2 µM | –
27 | O=C(Cn1c(Cl)cnc(NCC(F)(F)c2ccccn2)c1=O)NCc1ccccc1-n1cnnc1 | 3.5 nM | 0.52 µM | –
28 | O=C(Cn1c(Cl)cnc(NCC(F)(F)c2ccccn2)c1=O)NCc1ccccc1-c1ncc[nH]1 | 7.2 nM | 2.88 µM | –
29 | O=C(Cn1c(Cl)cnc(NCC(F)(F)c2ccccn2)c1=O)NCc1ccccc1-n1ccnc1 | 6.3 nM | 1.29 µM | –
30 | O=C(Cn1c(Cl)cnc(NCC(F)(F)c2cccc[n+]2[O-])c1=O)NCc1cc(Cl)ccc1-n1cncn1 | < 0.01 nM | 0.2 µM | –
31 | Cc1ccc(-n2cncn2)c(CNC(=O)CN2C=CN=C(NCC(F)(F)c3ccccn3)C2)c1 | 0.24 nM | 0.33 µM | Cmax [2]: 1040 nM; half-life [3]: 1.2 h
32 | Cn1nnc(-c2ccccc2CNC(=O)Cn2c(Cl)cnc(NCC(F)(F)c3ccccn3)c2=O)n1 | 5.8 nM | 1.72 µM | –
33 | Cc1ccc(NS(=O)(=O)Cc2ccccc2)c(=O)n1CC(=O)NCc1cc(Cl)ccc1-n1cncn1 | 0.16 nM | 0.36 µM | –
34 | O=C(Cn1c(Cl)cnc(NCC(F)(F)c2ccccn2)c1=O)NCc1ncccc1-n1cncn1 | 0.66 nM | 0.33 µM | –
35 | O=C(Cn1c(Cl)cnc(NCC(F)(F)c2ccccn2)c1=O)NCc1ccccc1-c1cc[nH]n1 | 5.6 nM | 2.08 µM | –
36 | O=C(Cn1c(Cl)cnc(NCC(F)(F)c2ccccn2)c1=O)NCc1cc(Cl)ccc1-n1cncn1 | < 0.01 nM | 0.17 µM | –
37 | O=C(Cn1c(Cl)cnc(NCC(F)(F)c2ccccn2)c1=O)NCc1ncccc1-n1cnnn1 | 0.14 nM | 0.25 µM | –
38 | O=C(Cn1c(Cl)cnc(NCC(F)(F)c2ccccn2)c1=O)NCc1ccccc1-n1cccn1 | 6.9 nM | 1.9 µM | –
39 | O=C(Cn1c(Cl)cnc(NCC(F)(F)c2ccccn2)c1=O)NCc1cc(Cl)ccc1-n1cnnn1 | 0.0015 nM | 0.18 µM | –
40 | O=C(Cn1c(Cl)cnc(NCC(F)(F)c2ccccn2)c1=O)NCc1ccccc1-c1csnn1 | 0.84 nM | 0.6 µM | –
41 | Cc1ccc(NS(=O)(=O)Cc2ccccc2)c(=O)n1CC(=O)NCc1cc(Cl)ccc1-n1cnnn1 | 0.018 nM | 0.23 µM | Ki (Coagulation factor X): 11 nM
